Values after ≈ are worked out from the molar mass of the structure shown. Active and inactive are the calls of the source. No cut-off for these calls is given here.
Columns and labels:
Pseudomonas aeruginosa = assay: Antibacterial activity against Pseudomonas aeruginosa ATCC 27853 after 24 hrs by microbroth dilution method; type: functional; conditions: ATCC 27853, 24 h
How it was run: (§1)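 Microbroth dilution per CLSI guidelines. Organisms grown in Mueller−Hinton broth at 37 °C with shaking to log phase, pelleted, resuspended in 0.85% saline to OD625 0.1. Final inoculum 5 × 10^5 CFU/mL; triplicate; 24 h at 37 °C. OD625 read; MIC = lowest concentration completely inhibiting growth versus untreated controls.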

Staphylococcus aureus [1] = assay: Antibacterial activity against methicillin-resistant Staphylococcus aureus A960649 after 24 hrs by microbroth dilution method; type: functional; conditions: A960649, 24 h
How it was run: (§2)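 Mueller-Hinton broth cultures grown at 37 °C with shaking to log phase, pelleted, resuspended in 0.85% saline to OD625 0.1. Broth microdilution per CLSI guidelines, final inoculum 5 × 10^5 CFU/mL, in triplicate, 24 h at 37 °C. Growth read as OD625. MIC is the lowest concentration giving complete growth inhibition versus untreated controls.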

Staphylococcus aureus [2] = assay: Antibacterial activity against Staphylococcus aureus ATCC 29213 after 24 hrs by microbroth dilution method; type: functional; conditions: ATCC 29213, 24 h; how it was run: as §1
Enterococcus faecium = assay: Antibacterial activity against Enterococcus faecium BM4105RF after 24 hrs by microbroth dilution method; type: functional; how it was run: as §2
[3] = Binding affinity to dA60.dT60 B-DNA duplex (unknown origin) assessed as induction of biphasic transition at <5 uM by UV-vis spectrophotometric analysis
[4] = Binding affinity to dA60.dT60 B-DNA duplex (unknown origin) assessed as change in melting temperature at 10 uM by UV-vis spectrophotometric analysis
How it was run: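 UV melting of dA60·dT60 at 1 μM/duplex with compound at 10 μM. Buffer 10 mM sodium cacodylate, 0.1 mM EDTA, 100 mM NaCl, pH 7.0; duplex pre-annealed from 95 °C. Compound stocks in DMSO diluted into buffer. Heating at 0.2 °C/min, monitored at 260 nm, points every 1.0 °C; Tm taken from derivatives.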

Enterobacter cloacae = assay: Antibacterial activity against Enterobacter cloacae ATCC 13047 after 24 hrs by microbroth dilution method; type: functional; conditions: ATCC 13047, 24 h; how it was run: as §1
Citrobacter freundii = assay: Antibacterial activity against Citrobacter freundii 4747CFAA after 24 hrs by microbroth dilution method; type: functional; how it was run: as §1
Klebsiella pneumoniae = assay: Antibacterial activity against Klebsiella pneumoniae NR15410 after 24 hrs by microbroth dilution method; type: functional; conditions: NR15410, 24 h; how it was run: as §1
Escherichia coli [5] = assay: Antibacterial activity against Escherichia coli K-12 after 24 hrs by microbroth dilution method; type: functional; conditions: K-12, 24 h; how it was run: as §1
Escherichia coli [6] = assay: Antibacterial activity against Escherichia coli ATCC 25922 after 24 hrs by microbroth dilution method; type: functional; conditions: ATCC 25922, 24 h; how it was run: as §1
Staphylococcus aureus [7] = assay: Antibacterial activity against Staphylococcus aureus ATCC 33591 after 24 hrs by microbroth dilution method; type: functional; conditions: ATCC 33591, 24 h; how it was run: as §1
Staphylococcus aureus [8] = assay: Antibacterial activity against methicillin-resistant Staphylococcus aureus 33591 after 24 hrs by microbroth dilution method; type: functional; conditions: Staphylococcus aureus, 33591, 24 h; how it was run: as §2
Acinetobacter baumannii = assay: Antibacterial activity against Acinetobacter baumannii ATCC 19606 after 24 hrs by microbroth dilution method; type: functional; conditions: ATCC 19606 = CIP 70.34 = JCM 6841, 24 h; how it was run: as §1
Shigella flexneri = assay: Antibacterial activity against Shigella flexneri 2457NR517 after 24 hrs by microbroth dilution method; type: functional; conditions: 2457NR517, 24 h; how it was run: as §2
Enterococcus faecalis = assay: Antibacterial activity against Enterococcus faecalis ATCC 29212 after 24 hrs by microbroth dilution method; type: functional; conditions: ATCC 29212, 24 h; how it was run: as §1
[9] = tested on: Staphylococcus epidermidis; assay: Antibacterial activity against Staphylococcus epidermidis ATCC 12384 after 24 hrs by microbroth dilution method; type: functional; conditions: ATCC 12384, 24 h; how it was run: as §1
Escherichia coli [10] = assay: Inhibition of Escherichia coli RNA topoisomerase 1 using circular RNA as substrate up to 50 uM after 1.5 hrs by SDS-PAGE analysis
How it was run: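 10 nM E. coli topoisomerase I premixed with reaction buffer and inhibitor diluted in DMSO, then circular RNA substrate added; 1.5 h incubation. Stopped with proteinase K/SDS/EDTA buffer. Trefoil RNA knot product separated from circular substrate on 15% TBE−urea gels and detected by phosphorimaging. DMSO-only control included.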

DU-145 = assay: Cytotoxicity against human DU145 cells after 48 hrs by SRB assay; type: cell-based; conditions: human, du-145, 48 h
How it was run: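 Cells cultured per ATCC protocols, seeded and grown 24 h (37 °C, 5% CO2), then treated in triplicate at final 20, 10, 5, 2.5, 1.25, 0.625 and 0.0625 μM for 48 h. Fixed with cold TCA (16% final, 4 °C, 1 h), stained with SRB in 1% acetic acid, dye solubilized in 10 mM Tris base, A560 read. IC50 derived; study in duplicate.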

Escherichia coli [11] = assay: Inhibition of Escherichia coli DNA gyrase using relaxed plasmid pBAD-GFPuv as substrate after 30 mins by agarose gel electrophoresis
[12] = Inhibition of Escherichia coli DNA topoisomerase 1 using plasmid pBAD-GFPuv as substrate after 15 mins by agarose gel electrophoresis
How it was run: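 E. coli topoisomerase I at 6 nM relaxing 150 ng supercoiled pBAD-GFPuv. 15 min at 37 °C, phenol-stopped, 1% agarose gel, ethidium stain. IC50 is the concentration leaving 50% DNA supercoiled; three independent determinations.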

DNA topoisomerase 1 = target: T1, DNA topoisomerase 1 (Homo sapiens, UniProt P11387); assay: Inhibition of human DNA topoisomerase 1 using plasmid pBAD-GFPuv as substrate after 30 mins by agarose gel electrophoresis
T1 sequence (P11387 whole entry): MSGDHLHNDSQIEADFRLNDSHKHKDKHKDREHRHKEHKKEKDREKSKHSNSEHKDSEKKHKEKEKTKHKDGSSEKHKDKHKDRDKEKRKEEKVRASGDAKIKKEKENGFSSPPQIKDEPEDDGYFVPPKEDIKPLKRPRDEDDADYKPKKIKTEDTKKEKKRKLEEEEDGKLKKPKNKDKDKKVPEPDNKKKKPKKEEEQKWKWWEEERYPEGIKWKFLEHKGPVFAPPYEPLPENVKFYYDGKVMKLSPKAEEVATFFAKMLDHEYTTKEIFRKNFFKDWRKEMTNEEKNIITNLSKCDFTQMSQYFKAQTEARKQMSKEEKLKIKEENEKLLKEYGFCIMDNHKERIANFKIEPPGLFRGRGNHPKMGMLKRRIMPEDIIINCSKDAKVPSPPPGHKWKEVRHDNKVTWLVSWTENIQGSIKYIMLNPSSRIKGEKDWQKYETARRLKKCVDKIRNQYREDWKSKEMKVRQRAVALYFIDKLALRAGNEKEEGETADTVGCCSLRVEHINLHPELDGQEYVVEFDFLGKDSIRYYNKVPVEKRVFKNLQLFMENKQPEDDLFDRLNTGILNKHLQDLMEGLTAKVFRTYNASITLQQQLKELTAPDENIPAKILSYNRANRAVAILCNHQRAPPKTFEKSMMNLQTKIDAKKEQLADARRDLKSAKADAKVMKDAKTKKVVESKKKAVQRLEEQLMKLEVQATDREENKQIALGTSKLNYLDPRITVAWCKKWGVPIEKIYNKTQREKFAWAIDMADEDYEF

| SMILES | MIC (Pseudomonas aeruginosa) | MIC (Staphylococcus aureus [1]) | MIC (Staphylococcus aureus [2]) | MIC (Enterococcus faecium) | Activity [3] | ΔTm [4] | MIC (Enterobacter cloacae) | MIC (Citrobacter freundii) | MIC (Klebsiella pneumoniae) | MIC (Escherichia coli [5]) | MIC (Escherichia coli [6]) | MIC (Staphylococcus aureus [7]) | MIC (Staphylococcus aureus [8]) | MIC (Acinetobacter baumannii) | MIC (Shigella flexneri) | MIC (Enterococcus faecalis) | MIC [9] | inhibition (Escherichia coli [10]) | Activity (DU-145) | further results |
| --- | --- | --- | --- | --- | --- | --- | --- | --- | --- | --- | --- | --- | --- | --- | --- | --- | --- | --- | --- | --- |
| CN1CCN(c2ccc3nc(-c4ccc(OCc5cn(CCN=[N+]=[N-])nn5)cc4)[nH]c3c2)CC1 | 16 µg/mL (≈ 34.9 µM) | > 32 µg/mL | 16 to 32 µg/mL (≈ 34.9 to 69.8 µM) | > 32 µg/mL | Active | 1.2 °C | > 32 µg/mL | > 32 µg/mL | > 32 µg/mL | 16 µg/mL (≈ 34.9 µM) | 16 µg/mL (≈ 34.9 µM) | 16 to 32 µg/mL (≈ 34.9 to 69.8 µM) | > 32 µg/mL | > 32 µg/mL | > 32 µg/mL | 16 to 32 µg/mL (≈ 34.9 to 69.8 µM) | > 32 µg/mL |  |  |  |
| C#Cc1ccc(-c2cn(CCOc3ccc(-c4nc5ccc(N6CCN(C)CC6)cc5[nH]4)cc3)nn2)cc1 | 16 µg/mL (≈ 31.8 µM) | > 32 µg/mL | 16 to 32 µg/mL (≈ 31.8 to 63.5 µM) | > 32 µg/mL | Active | 1.9 °C | > 32 µg/mL | > 32 µg/mL | > 32 µg/mL | 16 µg/mL (≈ 31.8 µM) | 16 µg/mL (≈ 31.8 µM) | 16 µg/mL (≈ 31.8 µM) | > 32 µg/mL | > 32 µg/mL | > 32 µg/mL | 16 to 32 µg/mL (≈ 31.8 to 63.5 µM) | > 32 µg/mL |  |  |  |
| CN1CCN(c2ccc3nc(-c4ccc(OCCN=[N+]=[N-])cc4)[nH]c3c2)CC1 | 16 µg/mL (≈ 42.4 µM) | > 32 µg/mL | ≥ 32 µg/mL | > 32 µg/mL | Active | 1.9 °C | > 32 µg/mL | > 32 µg/mL | > 32 µg/mL | 16 µg/mL (≈ 42.4 µM) | 16 µg/mL (≈ 42.4 µM) | 16 to 32 µg/mL (≈ 42.4 to 84.8 µM) | > 32 µg/mL | > 32 µg/mL | > 32 µg/mL | 16 to 32 µg/mL (≈ 42.4 to 84.8 µM) | > 32 µg/mL |  |  |  |
| C#CCOCCCCCCOc1ccc(-c2nc3ccc(N4CCN(C)CC4)cc3[nH]2)cc1 | 16 µg/mL (≈ 35.8 µM) | > 32 µg/mL | 16 to 32 µg/mL (≈ 35.8 to 71.7 µM) | > 32 µg/mL | Active | 1.4 °C | > 32 µg/mL | > 32 µg/mL | > 32 µg/mL | 16 µg/mL (≈ 35.8 µM) | 16 µg/mL (≈ 35.8 µM) | 16 to 32 µg/mL (≈ 35.8 to 71.7 µM) | > 32 µg/mL | > 32 µg/mL | > 32 µg/mL | 16 to 32 µg/mL (≈ 35.8 to 71.7 µM) | > 32 µg/mL |  |  |  |
| C#CCCCCOc1ccc(-c2nc3ccc(-c4nc5ccc(N6CCN(C)CC6)cc5[nH]4)cc3[nH]2)cc1 | 16 µg/mL (≈ 31.7 µM) | 4 µg/mL (≈ 7.93 µM) |  | 1 to 2 µg/mL (≈ 1.98 to 3.96 µM) |  |  | > 32 µg/mL | > 32 µg/mL | > 32 µg/mL |  | 8 to 16 µg/mL (≈ 15.9 to 31.7 µM) |  | 4 µg/mL (≈ 7.93 µM) | 16 µg/mL (≈ 31.7 µM) | 8 µg/mL (≈ 15.9 µM) |  | 1 to 2 µg/mL (≈ 1.98 to 3.96 µM) | inactive | Toxic | inhibition (Escherichia coli [11]): inactive |
| C#CCOCCCCCCOc1ccc(-c2nc3ccc(-c4nc5ccc(N6CCN(C)CC6)cc5[nH]4)cc3[nH]2)cc1 | 16 to 32 µg/mL (≈ 28.4 to 56.9 µM) | > 32 µg/mL | 16 to 32 µg/mL (≈ 28.4 to 56.9 µM) | > 32 µg/mL | Active | 18.3 °C | > 32 µg/mL | > 32 µg/mL | > 32 µg/mL | 8 µg/mL (≈ 14.2 µM) | 16 to 32 µg/mL (≈ 28.4 to 56.9 µM) | 16 to 32 µg/mL (≈ 28.4 to 56.9 µM) | > 32 µg/mL | > 32 µg/mL | > 32 µg/mL | 16 to 32 µg/mL (≈ 28.4 to 56.9 µM) | > 32 µg/mL | inactive | Toxic | IC50 [12]: 3.2 µM; IC50 (DNA topoisomerase 1): > 50 µM |

— ChEMBL document CHEMBL4014329, “Selective Inhibition of Escherichia coli RNA and DNA Topoisomerase I by Hoechst 33258 Derived Mono- and Bisbenzimidazoles” (J Med Chem, 2017)
